Assay results taken from ChEMBL document CHEMBL2321812 (J Med Chem, 2013).
The source made the active and inactive calls. The calls are words filed in the database; no cut-off is given here.

Key:
[1] = Half life in human liver microsomes; type: ADME, Microsome
Tankyrase 1/2 = biological target: T1, Tankyrase 1/2 (Homo sapiens, UniProt Q9H2K2+O95271); test: Inhibition of TNKS1/2 in HEK293 cells assessed as inhibition of Wnt/beta-catenin pathway after 24 hrs by luciferase reporter gene assay; type: cell-based
T1 sequence (Q9H2K2 whole entry): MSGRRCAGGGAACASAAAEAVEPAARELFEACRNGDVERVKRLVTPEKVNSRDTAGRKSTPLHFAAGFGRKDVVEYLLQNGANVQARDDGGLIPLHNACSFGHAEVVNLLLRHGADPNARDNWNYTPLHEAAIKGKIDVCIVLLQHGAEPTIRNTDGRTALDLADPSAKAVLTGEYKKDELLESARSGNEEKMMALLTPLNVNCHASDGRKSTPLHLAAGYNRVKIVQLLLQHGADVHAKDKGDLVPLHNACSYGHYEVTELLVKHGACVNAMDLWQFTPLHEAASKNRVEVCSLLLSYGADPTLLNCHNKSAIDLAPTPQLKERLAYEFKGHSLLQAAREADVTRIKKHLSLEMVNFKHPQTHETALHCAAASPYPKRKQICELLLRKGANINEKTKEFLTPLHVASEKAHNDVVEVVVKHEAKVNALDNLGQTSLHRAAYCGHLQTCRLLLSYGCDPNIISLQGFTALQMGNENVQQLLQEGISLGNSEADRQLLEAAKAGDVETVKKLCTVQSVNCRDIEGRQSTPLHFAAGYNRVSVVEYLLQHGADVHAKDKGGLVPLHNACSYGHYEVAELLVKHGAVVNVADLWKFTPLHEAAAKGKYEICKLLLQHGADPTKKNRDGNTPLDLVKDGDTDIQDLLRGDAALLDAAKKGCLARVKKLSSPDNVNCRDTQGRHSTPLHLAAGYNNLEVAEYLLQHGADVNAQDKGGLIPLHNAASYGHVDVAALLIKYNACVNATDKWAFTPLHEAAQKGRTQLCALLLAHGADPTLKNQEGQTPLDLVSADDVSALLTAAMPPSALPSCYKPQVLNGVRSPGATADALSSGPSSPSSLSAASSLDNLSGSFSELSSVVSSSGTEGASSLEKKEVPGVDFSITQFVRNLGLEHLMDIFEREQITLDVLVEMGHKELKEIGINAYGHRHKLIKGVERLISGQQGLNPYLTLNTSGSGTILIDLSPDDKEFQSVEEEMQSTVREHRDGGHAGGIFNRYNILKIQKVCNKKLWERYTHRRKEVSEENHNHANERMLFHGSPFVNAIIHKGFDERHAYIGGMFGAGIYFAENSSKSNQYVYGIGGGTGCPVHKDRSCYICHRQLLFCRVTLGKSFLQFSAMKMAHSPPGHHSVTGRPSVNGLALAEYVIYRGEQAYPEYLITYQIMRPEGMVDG
T1 sequence (O95271 whole entry): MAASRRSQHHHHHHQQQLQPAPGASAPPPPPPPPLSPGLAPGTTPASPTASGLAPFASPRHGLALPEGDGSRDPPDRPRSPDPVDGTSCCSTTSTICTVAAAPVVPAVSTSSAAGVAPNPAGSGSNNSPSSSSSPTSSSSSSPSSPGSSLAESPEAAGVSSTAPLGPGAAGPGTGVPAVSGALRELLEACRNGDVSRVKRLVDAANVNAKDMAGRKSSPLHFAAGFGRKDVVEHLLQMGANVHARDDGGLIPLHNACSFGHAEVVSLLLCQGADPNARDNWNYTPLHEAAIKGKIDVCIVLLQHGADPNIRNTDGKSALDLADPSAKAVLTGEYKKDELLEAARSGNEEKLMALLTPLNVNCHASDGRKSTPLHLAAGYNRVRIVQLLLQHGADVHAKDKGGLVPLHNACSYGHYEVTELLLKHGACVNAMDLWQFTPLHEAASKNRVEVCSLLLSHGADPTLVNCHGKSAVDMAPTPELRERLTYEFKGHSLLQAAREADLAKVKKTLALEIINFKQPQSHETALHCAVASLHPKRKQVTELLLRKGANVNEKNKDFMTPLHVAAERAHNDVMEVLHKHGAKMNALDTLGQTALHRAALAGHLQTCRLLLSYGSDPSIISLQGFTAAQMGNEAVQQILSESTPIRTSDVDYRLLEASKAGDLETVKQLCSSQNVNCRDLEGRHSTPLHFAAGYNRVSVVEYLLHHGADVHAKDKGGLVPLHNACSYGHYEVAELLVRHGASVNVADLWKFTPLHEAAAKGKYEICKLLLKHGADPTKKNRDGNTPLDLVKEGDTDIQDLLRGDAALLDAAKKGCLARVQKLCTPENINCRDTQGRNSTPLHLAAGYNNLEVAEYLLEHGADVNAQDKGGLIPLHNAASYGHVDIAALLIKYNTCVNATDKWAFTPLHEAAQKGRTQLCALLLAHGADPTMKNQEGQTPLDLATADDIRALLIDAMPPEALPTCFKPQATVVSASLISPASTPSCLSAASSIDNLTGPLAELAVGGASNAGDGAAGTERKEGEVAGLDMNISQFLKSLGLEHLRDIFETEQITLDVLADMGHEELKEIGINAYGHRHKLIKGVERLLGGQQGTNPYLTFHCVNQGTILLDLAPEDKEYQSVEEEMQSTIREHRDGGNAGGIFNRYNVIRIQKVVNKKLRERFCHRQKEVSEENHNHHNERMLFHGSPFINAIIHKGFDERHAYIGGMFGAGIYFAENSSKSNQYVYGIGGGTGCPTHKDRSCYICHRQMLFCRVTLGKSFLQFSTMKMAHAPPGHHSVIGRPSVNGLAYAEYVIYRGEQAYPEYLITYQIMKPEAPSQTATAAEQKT

[2] = biological target: T2, Poly [ADP-ribose] polymerase tankyrase-2 (Homo sapiens, UniProt Q9H2K2); test: Inhibition of TNKS2 (unknown origin) by NAD+-dependent autopoly(ADP ribosyl)lation assay
T2 sequence (Q9H2K2 whole entry): T1 sequence (Q9H2K2 whole entry)

[3] = biological target: Tankyrase 1/2 (Homo sapiens) (UniProt Q9H2K2+O95271); test: Inhibition of TNKS1/2 in HEK293 cells assessed as inhibition of Wnt/[…] pathway at 10 uM after 24 hrs by luciferase reporter gene assay; type: cell-based
How it was run: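 ST-Luc/Ren HEK293 cells (stable SuperTOP-Flash, 7× TCF sites) were seeded at 40,000 per well on poly-L-lysine. After 24 h, cells got compound for 24 h in 50% Wnt3a-conditioned medium from L Wnt3a cells. Lysates were read for firefly and Renilla luciferase by dual-luciferase luminescence.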

Row | SMILES | half-life [1] | IC50 (Tankyrase 1/2) | other results
1 | Oc1cc(-c2nnc(/C=C/c3nnc(-c4ccc(F)cc4)n3-c3ccccc3Cl)o2)ccn1 | 128 min |  | 
2 | Cc1cc2nc(CSc3nnc(-c4ccncc4)n3-c3ccccc3Cl)cc(=O)n2cc1C | 7 min |  | 
3 | COc1cc(-c2nnc(/C=C/c3nnc(-c4ccc(S(C)(=O)=O)cn4)n3-c3ccccc3Cl)o2)ccn1 | 37 min |  | 
4 | CS(=O)(=O)c1ccc(-c2nnc(SCc3nnc(-c4ccc(Cl)cc4)o3)n2-c2ccccc2Cl)nc1 | 4 min |  | 
5 | Cc1ccc(-c2nnc(CCc3nnc(-c4ccncc4)n3-c3ccccc3Cl)o2)cc1 | 7 min |  | 
6 | N#Cc1ccc(-c2nnc(CSc3nnc(-c4ccncc4)n3-c3ccccc3Cl)o2)cc1 | 2.4 min |  | 
7 | Cc1nnc(SCc2nnc(-c3ccc(Cl)cc3)o2)n1-c1ccccc1Cl |  | 4.5 µM | 
8 | NCCCOCCCOc1cccc(-c2noc(CSc3nnc(-c4ccncc4)n3-c3ccccc3Cl)n2)c1 |  | 3.92 µM | 
9 | N#Cc1ccc(-c2nnc(CSc3nnc(-c4ccncc4)n3-c3ccncc3Cl)o2)cc1 |  |  | inhibition [3]: inactive

Continued, in another order:

Row | half-life [1] | IC50 (Tankyrase 1/2) | SMILES | other results
10 | 3 min | 1.01 µM | COc1ccc(-n2c(SCc3nc(-c4ccc(C)cc4)no3)nnc2-c2ccncc2)cc1 | IC50 [2]: 0.46 µM
11 | 6.5 min | > 10 µM | COc1ccc(-n2c(NCc3nc(-c4ccc(C)cc4)no3)nnc2-c2ccncc2)cc1 | IC50 [2]: > 10 µM
12 |  | > 10 µM | Cc1ccc(-c2noc(CSc3ncc(-c4ccncc4)n3-c3ccccc3C)n2)cc1 | 
13 |  | > 10 µM | COc1ccc(-n2c(OCc3nc(-c4ccc(C)cc4)no3)nnc2-c2ccncc2)cc1 | IC50 [2]: > 10 µM
